Only some compounds are listed: those with a hit (about 2.5% of all), similar ones and a draw of the others.
SIRT5 inh – blocks human SIRT5 desuccinylation of peptide. inhibition, % at 15 µM. AID 652115. Purified SirT5, succinyl-peptide AMC, trypsin-coupled fluorescence. Q9NXA8. 330,000 tested, 1.1% active; in the data active = inhibition above about 15%; inconclusive = no clear call, values can overlap the other calls
Target sequence (Q9NXA8 whole entry, looked up): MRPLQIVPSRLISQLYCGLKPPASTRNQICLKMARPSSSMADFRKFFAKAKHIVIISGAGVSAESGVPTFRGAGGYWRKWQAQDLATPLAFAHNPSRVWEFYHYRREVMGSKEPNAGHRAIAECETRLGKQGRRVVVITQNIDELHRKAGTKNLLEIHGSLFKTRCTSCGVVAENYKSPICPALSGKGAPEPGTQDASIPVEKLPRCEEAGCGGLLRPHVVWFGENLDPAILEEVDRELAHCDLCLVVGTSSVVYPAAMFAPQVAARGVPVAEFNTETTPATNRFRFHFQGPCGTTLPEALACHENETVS
PglD DTNB – inhibitors of Campylobacter jejuni PglD acetyltransferase. inhibition, % at 12.5 µM. AID 602405. purified PglD enzyme, DTNB colorimetric CoA detection. 360,000 tested, 0.098% active; in the data active = inhibition above about 16%, passing the limit was not always enough; inconclusive = no clear call, values can overlap the other calls
E-sel inducer – induces E-selectin expression in human endothelial cells | activation, % at 7.58 µM | HUVEC E-selectin immunofluorescence imaging; normalized: neutral wells 0, TNF-alpha wells 100 | P16581 | AID 686992 | 260,000 tested, 0.37% active;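 active = mean E-selectin-positive cell signal at least 10% of the positive control, reached in at least 60% of replicates, without over 20% cell loss; inconclusive = no rule given, readout overlaps actives, possibly toxicity-flagged; inactive = the rest, including those meeting only one limit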
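Material: HUVEC primary endothelial cells; Amount: 3,000 cells per well; Dosing: single concentration; Medium: EGM-2 growth medium on 0.1% gelatin-coated wells; Read-out basis: percent E-selectin-positive cells; Signal: immunofluorescence imaging; Control set: TNF-alpha, DMSO.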
DENV2 CPE rescue – DENV2-induced cell death inhibition. DENV2-infected cells, cytopathic effect rescue, plate reader. CPE inhibition, % at 9.99 µM. 350,000 tested, 1.7% active. AID 651640; in the data active = CPE inhibition above about 20%, passing the limit was not always enough; inconclusive = no clear call, values can overlap the other calls; tested in BHK-21 cells
ERAP1 HTS inh – inhibitors of human ERAP1 aminopeptidase | Q9NZ08 | recombinant ERAP1, Leu-AMC fluorescence, 60 min | inhibition, % at 10.7 µM | 340,000 tested, 0.15% active | AID 652197;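 active = mean replicate inhibition of at least 30%, or all replicates individually reaching that 30% level; inactive = mean below 30% and not every replicate reaching it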
Large screens that a line does not name were inactive; ! = repeats disagree.

Cn1c(SCC(=O)Nc2nncs2)nnc1C1CC1	DENV2 CPE rescue inconclusive
CCOc1ccc2c(c1)[N+](C)(C)C(C)(C)C=C2C	ERAP1 HTS inh 41 (no result: PglD DTNB, E-sel inducer)
C[C@@H]1CN([C@H](C)CO)C(=O)c2cccc(NC(=O)Nc3ccc(C(F)(F)F)cc3)c2O[C@@H]1CN(C)C(=O)Nc1ccc2c(c1)OCO2	DENV2 CPE rescue 40.9 (no result: SIRT5 inh, ERAP1 HTS inh)
CN(C)CCCN1C(=O)[C@@]2(Cc3ccccc31)c1ccccc1C(=O)N(Cc1ccccc1C(F)(F)F)[C@H]2c1ccc(CO)cc1	none (no result: E-sel inducer)
Cn1c2ccccc2c(=O)c2cc(C#Cc3ccsc3)ccc21	DENV2 CPE rescue 66 (no result: SIRT5 inh, ERAP1 HTS inh)
CCN(CC)S(=O)(=O)c1cccc(C(=O)NCC2(N3CCOCC3)CCCCC2)c1	DENV2 CPE rescue 95
COc1ccc(S(=O)(=O)N(C)C[C@H]2OCc3cnnn3CCCC(=O)N([C@@H](C)CO)C[C@H]2C)cc1	DENV2 CPE rescue 63.9!
C[C@H](CO)N1C[C@H](C)[C@H](CN(C)Cc2ccncc2)Oc2ccc(NC(=O)CCCCCC(=O)Nc3ccccc3N)cc2C1=O	none (no result: SIRT5 inh, E-sel inducer)
COc1cccc(-c2cnc3c(c2)C(=O)N([C@@H](C)CO)C[C@@H](C)[C@H](CN(C)Cc2ccccc2)O3)c1	none
C[C@@H]1CN([C@@H](C)CO)C(=O)c2cc(NC(=O)CCCCCC(=O)Nc3ccccc3N)ccc2O[C@H]1CN(C)Cc1ccccc1	SIRT5 inh 21 (no result: PglD DTNB)
c1coc(-c2nnc(-c3ccco3)nn2)c1	SIRT5 inh 18 (no result: E-sel inducer)
COCC(=O)N1C[C@@H]2[C@H](c3ccccc31)[C@H](CO)N2Cc1cc(F)ccc1F	SIRT5 inh 20
Cc1ccccc1S(=O)(=O)N1CC[C@@H]2[C@@H](CO)N(C)c3ccc(Br)cc3[C@@H]21	none (no result: SIRT5 inh, ERAP1 HTS inh)
COCCN(C[C@@H]1[C@@H](c2ccccc2)[C@H](CO)N1C(C)=O)C(=O)c1ccncc1	DENV2 CPE rescue 23.6
O=C(O)c1ccccc1NS(=O)(=O)c1ccc(NN=Cc2ccccc2F)c([N+](=O)[O-])c1	SIRT5 inh 17.3
O=C(O)CSCC(=O)Nc1cccc2ccccc12	none (no result: PglD DTNB, E-sel inducer)
O=C(C[C@H]1CC[C@@H]2[C@H](COC[C@H](O)CN2Cc2ccc(Oc3ccccc3)cc2)O1)N1CCCCC1	none
CC(CCc1ccc(O)cc1)NC(c1ccccc1)c1ccc(Cl)cc1 (stereo unspecified)	DENV2 CPE rescue 55 (no result: SIRT5 inh, E-sel inducer)
Cc1ccc(N(C(=O)c2csnn2)C(C(=O)NC(C)(C)C)c2ccccn2)cc1 (stereo unspecified)	none (no result: PglD DTNB)
NC(=O)C1CCN(c2nc(-c3ccccc3Br)cs2)CC1	DENV2 CPE rescue 80.4 (no result: SIRT5 inh, PglD DTNB)
C[C@@H]1CN([C@H](C)CO)C(=O)c2cc(NC(=O)Cn3cnnn3)ccc2O[C@@H]1CN(C)S(=O)(=O)c1ccccc1	E-sel inducer 60.3 (no result: PglD DTNB)
C[C@H](CO)N1C[C@H](C)[C@H](CN(C)C(=O)Nc2ccc3c(c2)OCO3)Oc2ccc(NC(=O)Nc3cccc4ccccc34)cc2C1=O	none
O=C(OCC(=O)c1c[nH]c2ccccc12)c1cccc([N+](=O)[O-])c1	DENV2 CPE rescue 80
C[C@H]1CN([C@@H](C)CO)S(=O)(=O)c2ccc(Br)cc2O[C@H]1CN(C)Cc1cccnc1	none
COc1ccccc1C(=O)N/C(=C\c1ccccc1)C(=O)NC(Cc1ccccc1)C(=O)O (stereo unspecified)	SIRT5 inh 70 (no result: E-sel inducer)
Cc1ccc(NC(=O)c2cccs2)cc1S(=O)(=O)Nc1cccc(Cl)c1	none (no result: PglD DTNB)
COc1cccc(S(=O)(=O)N(C)C[C@H]2Oc3cc(C4=CCCC4)ccc3S(=O)(=O)N([C@@H](C)CO)C[C@@H]2C)c1	SIRT5 inh 21.2
Cc1cccc(C)c1NC(=O)COC(=O)c1cc(=O)[nH]c2ccccc12	SIRT5 inh 17, DENV2 CPE rescue inconclusive
CC(C)(C)OC(=O)N(CCc1ccccc1)Cc1ccccc1OCc1cccc(NC(=O)C2CCCC2)c1	SIRT5 inh 29.2
COc1ccc(S(=O)(=O)N(C)C[C@@H]2Oc3ncc(/C=C/c4ccccc4)cc3C(=O)N([C@@H](C)CO)C[C@@H]2C)cc1	none
C[C@@H]1CCCCO[C@H](CN(C)C(=O)Cc2ccccc2)[C@H](C)CN([C@H](C)CO)C(=O)c2cc(NS(=O)(=O)c3ccccc3)ccc2O1	SIRT5 inh 15.5
C[C@@H]1CN([C@H](C)CO)C(=O)c2cc(NC(=O)Nc3ccc(C(F)(F)F)cc3)ccc2O[C@@H]1CN(C)Cc1ccc(C(F)(F)F)cc1	none
COc1ccc(-c2ccc([C@H]3[C@@H](C#N)N(C(=O)NC(C)C)[C@@H]3CO)cc2)cc1	none
CC(=O)c1c(C)[nH]c(C(=O)NNC(=O)c2ccc(C)cc2)c1C	none
COc1ccc(C(=O)N/C(=C\c2ccccc2)C(=O)NC(CC(C)C)C(=O)O)cc1 (stereo unspecified)	none (no result: PglD DTNB)
Cc1noc(C)c1NC(=O)Nc1ccc2c(c1)C(=O)N([C@H](C)CO)C[C@H](C)[C@H](CN(C)S(=O)(=O)c1ccccc1)O2	none (no result: SIRT5 inh, PglD DTNB, DENV2 CPE rescue, ERAP1 HTS inh)
Cc1ccc(-c2csc(NC(=O)c3cccc([N+](=O)[O-])c3C(=O)O)n2)cc1	none (no result: E-sel inducer)
C[C@H](CO)N1C[C@H](C)[C@@H](CN(C)C(=O)Nc2ccc3c(c2)OCO3)Oc2ccc(NC(=O)Cn3cnnn3)cc2CC1=O	DENV2 CPE rescue 24
C[C@H](CO)N1C[C@H](C)[C@H](CN(C)Cc2cncnc2)Oc2cc(C#CC3CCCC3)ccc2S1(=O)=O	SIRT5 inh 17
O=C(Nc1cc(F)ccc1F)N[C@H]1CC[C@@H](CCNC(=O)c2cnccn2)O[C@@H]1CO	none
C[C@H]1CN([C@@H](C)CO)C(=O)c2cccc(NS(C)(=O)=O)c2O[C@@H]1CN(C)Cc1ccc(C(=O)Nc2ccccc2N)cc1	DENV2 CPE rescue 75.1 (no result: PglD DTNB, E-sel inducer)
O=C(NC1CC1)C1=C[C@H](c2ccc(C(F)(F)F)cc2)C[C@H](OCCCCO)O1	none
C[C@H](CO)N1C[C@H](C)[C@@H](CN(C)Cc2ccc(C(F)(F)F)cc2)OCCCC[C@H](C)Oc2ccc(NS(=O)(=O)c3cccs3)cc2C1=O	SIRT5 inh 21
CCCN1C(C)C(C(=O)OCC)=CN(Cc2ccc(Br)cc2)S1(=O)=O (stereo unspecified)	SIRT5 inh 31.5
C[C@@H]1CN([C@H](C)CO)C(=O)c2cccc(NS(C)(=O)=O)c2O[C@H]1CN(C)Cc1ccc(C(=O)Nc2ccccc2N)cc1	none (no result: PglD DTNB, E-sel inducer)
Cc1ccc(CNC(=O)c2cccc3c2C(=O)c2ccc(N4CCOCC4)cc2S3(=O)=O)cc1	DENV2 CPE rescue 31.1 (no result: SIRT5 inh)
O=C(COc1ccccc1)Nc1ccc(CSc2ccccc2)cc1	none (no result: E-sel inducer, DENV2 CPE rescue)
CCC(=O)N1CC2(C1)[C@H](c1ccccc1)[C@H](CO)N2CC1CCOCC1	DENV2 CPE rescue 70 (no result: PglD DTNB)
COC(=O)C(Cc1ccccc1)NC(=O)CSc1nc(C)cc(=O)[nH]1 (stereo unspecified)	none
Cc1ccc(S(=O)(=O)N(C)C[C@H]2Oc3ccc(NC(=O)Nc4ccc(F)cc4)cc3CC(=O)N([C@@H](C)CO)C[C@H]2C)cc1	none

Bioassay records deposited in PubChem BioAssay by Broad Institute.
